The test system of data set [1] is A549. The data set is described as follows: Growth inhibition of human A549 cells after 24 hrs by WST-1 assay. In kind it is functional. Particulars: A549, 24 h. The method in brief:
(§1)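 Cancer cells were grown in McCoy's 5A with 10% FBS and penicillin/streptomycin, 37 °C, 5% CO2. Cells were seeded at 1 × 10^4 per well, cultured 12 h, then given compound (10 mM DMSO stock diluted in medium, 0.5% DMSO) for 24 h. WST-1 was added for 4 h and absorbance read at 450/630 nm. GI50 given as mean ± SE, five independent experiments.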
(In general: Tetrazolium dyes change colour on reduction, which living cells bring about.)

For data set [2], the system named is BALL-1. The data set is described as follows: Growth inhibition of human BALL-1 cells after 24 hrs by WST-1 assay. In kind it is functional. The settings on record: BALL-1, 24 h. The method in brief:
as §1

In data set [3] the test system is HCT-116. Put plainly: Growth inhibition of against human HCT116 cells after 24 hrs by WST-1 assay. In kind it is functional. The settings on record: HCT-116, 24 h. The procedure, abridged:
as §1

Data set [4] deals with HeLa. Put plainly: Growth inhibition of human HeLa cells after 24 hrs by WST-1 assay. Format: functional. The method in brief:
as §1

For data set [5], the system named is NUGC-3. The data set is described as follows: Growth inhibition of human NUGC3 cells after 24 hrs by WST-1 assay. In kind it is functional. The settings on record: NUGC-3, 24 h. The method in brief:
as §1

Data set [6] in a line: Growth inhibition of HDF cells after 72 hrs by WST-1 assay. In kind it is cell-based. Particulars: human. The procedure, abridged: (§2)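 Normal cells (HDF, HUVEC) were grown in Eagle's MEM with 4.5 g/L glucose, 10% FCS, 5 mM L-glutamine and penicillin/streptomycin, 37 °C, 5% CO2. Cells were seeded at 1 × 10^4 per well, cultured 12 h, then exposed to compound (0.5% DMSO final) for 72 h. Viability was read by WST-1 at 450/630 nm. GI50 given as mean ± SE of five experiments.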

Data set [7] in a line: Growth inhibition of HUVEC cells after 72 hrs by WST-1 assay. In kind it is cell-based. The settings on record: human. The method in brief: as §2

Each structure is given as a SMILES string.

By GI50 is commonly meant the concentration giving 50% growth inhibition. A higher GI50 goes with less potent growth inhibition. Regarding `Nc1ccn([C@@H]2O[C@H](CO)[C@@H](O)[C@@H]2O)c(=O)n1` [CYTARABINE], the GI50 in data set [1] is 200 nM; in data set [2] it was 80 nM; in data set [3], 120 nM; in data set [4], 180 nM; in data set [5], 250 nM. Further, the GI50 at 72 h was 250 nM in data set [6] and 230 nM in data set [7].

Values taken from ChEMBL document CHEMBL2010709, “Pinophilins A and B, inhibitors of mammalian A-, B-, and Y-family DNA polymerases and human cancer cell proliferation” (J Nat Prod, 2012).
